Laboratory results reported in ChEMBL document CHEMBL2086376, “Total synthesis of 2''',5'''-diepisilvestrol and its C1''' epimer: key structure activity relationships at C1''' and C2'''” (J Nat Prod, 2012).
Calls of active or inactive are those of the source. The calls are words filed in the database; no cut-off is given here.

Assays:
[1] = Cytotoxicity against human colon cancer cells; type: functional, cell-based; settings: Cancer cell lines
[2] = test system: A549; test: Cytotoxicity against human A549 cells; type: functional, cell-based
[3] = species: Oryctolagus cuniculus; test: Inhibition of translation in rabbit reticulocyte lysate by luciferase assay; type: functional
Procedure, shortened: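 Cell-free translation in rabbit reticulocyte lysate, final KCl 135 mM, programmed with 8 μg/mL capped FF/HCV/Ren bicistronic mRNA. Firefly and Renilla luciferase activities were the read-out.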

[4] = Cytotoxicity against human lung cancer cells; type: functional; settings: Cancer cell lines, read-out: ED50 (the source's name)
[5] = test system: Leukemia cell; test: Anticancer activity in patient with chronic lymphocytic leukemia; type: functional; settings: Homo sapiens, read-out: LC50 (the source's name)
[6] = Cytotoxicity against human breast cancer cells; type: functional; settings: Cancer cell lines, read-out: ED50 (the source's name)

| Structure (SMILES) | inhibition [3] | EC50 [4] [nM] | EC50 [6] [nM] | other results |
| --- | --- | --- | --- | --- |
| COC(=O)[C@H]1[C@@H](O)[C@@]2(O)c3c(OC)cc(O[C@@H]4O[C@@H]([C@@H](O)CO)CO[C@H]4OC)cc3O[C@@]2(c2ccccc2)[C@@H]1c1ccccc1 |  |  |  | IC50 [1]: 10 nM; IC50 [2]: 130 nM |
| COC(=O)[C@H]1[C@@H](O)[C@@]2(O)c3c(OC)cc(O[C@@H]4O[C@@H]([C@@H](O)CO)CO[C@@H]4OC)cc3O[C@@]2(c2ccc(OC)cc2)[C@@H]1c1ccccc1 | Active |  |  |  |
| COC(=O)[C@H]1[C@@H](O)[C@@]2(O)c3c(OC)cc(O[C@@H]4O[C@@H]([C@H](O)CO)CO[C@H]4OC)cc3O[C@@]2(c2ccc(OC)cc2)[C@@H]1c1ccccc1 [SILVESTROL] |  | 1.2 | 1.5 | CC50 [5]: 6.9 nM |
| COC(=O)[C@H]1[C@@H](O)[C@@]2(O)c3c(OC)cc(O[C@@H]4O[C@@H]([C@H](O)CO)CO[C@@H]4OC)cc3O[C@@]2(c2ccc(OC)cc2)[C@@H]1c1ccccc1 | Active | 1.2 | 1.5 |  |
| COC(=O)[C@H]1[C@@H](O)[C@@]2(O)c3c(OC)cc(O[C@H]4O[C@@H]([C@@H](O)CO)CO[C@@H]4OC)cc3O[C@@]2(c2ccc(OC)cc2)[C@@H]1c1ccccc1 | inactive |  |  |  |
